How the values were obtained:
Format in all cases: functional
[1] = system: Mus musculus; assay: Antitumor activity against L1210/ara-C leukemia in mice (Average 7-day weight change (%)) at the dose of 500 mg/kg
Outline: (§1)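 Male B6D2F1J mice (5–9 per group) were given 10^5 L1210/ara-C cells i.p. on day 0, with treatment from day 1 on qd×5 or q4d(2,6). Vehicles were sterile water, pH 7.4 0.05 M phosphate buffer, or a Tween 80/CMC/benzyl alcohol saline suspension. Weights were taken on days 1 and 7; change is expressed in g/mouse and as a percentage.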

[2] = system: Mus musculus; assay: Antitumor activity against L1210 leukemia in mice (Average weight per mouse on day 1.) at the dose of 1000 mg/kg
Outline: (§2)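 Male B6D2F1J mice (5–9 per group) received 10^5 L1210 cells i.p. on day 0 and drug from day 1, given qd×5 or q4d(2,6). Vehicles were sterile water, 0.05 M potassium phosphate pH 7.4, or 0.4% Tween 80/0.5% CMC/0.9% benzyl alcohol/0.9% saline. Read-out is average body weight per mouse (g) on day 1.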

[3] = system: Mus musculus; assay: Antitumor activity against L1210/ara-C leukemia in mice (Average 7-day weight change (%)) at the dose of 250 mg/kg; outline: as §1
[4] = system: Mus musculus; assay: Antitumor activity against L1210/ara-C leukemia in mice (Percent increase in life span.) at the dose of 1000 mg/kg
Outline: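 Same protocol as the L1210 assay, but with 10^5 kinase-deficient L1210/ara-C cells inoculated ip into male B6D2F1J mice (groups of 5–9) on day 0. Treatment begins day 1, qd×5 or q4d(2,6). %ILS = (T/C − 1)×100 using median survival times of treated and control groups. Body weight recorded days 1 and 7.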

[5] = system: Mus musculus; assay: Antitumor activity against L1210 leukemia in mice (Average weight per mouse on day 1.) at the dose of 100 mg/kg; outline: as §2
[6] = system: Mus musculus; assay: Antitumor activity against L1210 leukemia in mice (Average 7-day weight change (%)) at the dose of 1000 mg/kg
Outline: (§3)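 Male B6D2F1J mice, groups of five to nine, inoculated ip with 10^5 L1210 cells on day 0. Drug treatment started day 1 on qd×5 or q4d(2,6) schedule. Vehicles: ara-C in sterile water; the n-butyl phosphate ester in 0.05 M pH 7.4 potassium phosphate buffer; others as suspensions in 0.4% Tween 80/0.5% low-density CMC/0.9% benzyl alcohol/0.9% saline. Mice weighed days 1 and 7; 7-day weight change given as g/mouse and %.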

[7] = system: Mus musculus; assay: Antitumor activity against L1210 leukemia in mice (Average 7-day weight change (%)) at the dose of 500 mg/kg; outline: as §3
[8] = system: Mus musculus; assay: Antitumor activity against L1210 leukemia in mice (Average 7-day weight change) at the dose of 200 mg/kg; outline: as §3
[9] = system: Mus musculus; assay: Antitumor activity against L1210/ara-C leukemia in mice (Average 7-day weight change) at the dose of 500 mg/kg
Outline: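 Male B6D2F1J mice, groups of 5–9, inoculated ip with 10^5 L1210/ara-C cells on day 0. Dosing began day 1 on a qd×5 or q4d(2,6) schedule. Ara-C was given in sterile water, the n-butyl phosphate ester in 0.05 M pH 7.4 potassium phosphate buffer, and others as suspensions in 0.4% Tween 80/0.5% CMC/0.9% benzyl alcohol/0.9% saline. Mice were weighed on days 1 and 7; 7-day change given in g and %.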

[10] = system: Mus musculus; assay: Antitumor activity against L1210 leukemia in mice (Average 7-day weight change (%)) at the dose of 200 mg/kg; outline: as §3
[11] = system: Mus musculus; assay: Antitumor activity against L1210 leukemia in mice (Average 7-day weight change) at the dose of 1000 mg/kg; outline: as §3
[12] = system: Mus musculus; assay: Antitumor activity against L1210 leukemia in mice (Average 7-day weight change) at the dose of 50 mg/kg; outline: as §3
[13] = system: Mus musculus; assay: Antitumor activity against L1210 leukemia in mice (Average 7-day weight change (%)) at the dose of 250 mg/kg; outline: as §3

Nc1ccn([C@@H]2O[C@H](CO)[C@@H](O)[C@@H]2O)c(=O)n1 [CYTARABINE]
Weight change [1]: 19% | Average weight [2]: 24 g mouse-1 | Weight change [3]: 20% | ILS at 1000 mg/kg [4]: 0% | Average weight [5]: 22.4 g mouse-1 | Weight change [6]: 3% | Weight change [7]: 2% | Weight change [8]: -1.6 g mouse-1 | Weight change [9]: 3.8 g mouse-1 | Weight change [10]: -7% | Weight change [11]: 0.8 g mouse-1 | Weight change [12]: 0.2 g mouse-1 | Weight change [13]: 7%
